Laboratory results published in ChEMBL document CHEMBL4616713, “Discovery of Novel Nonpeptidic PAR2 Ligands” (ACS Med Chem Lett, 2020).
Non-standard residues stand in square brackets, D forms with d. Residues, ends and D or L forms follow the SMILES beside them. *: point of attachment. Orn = NCCC[C@H](N)C(=O)O; 2Furoyl = O=C(c1ccco1)*

Legend:
[1] = biological target: T1, Proteinase-activated receptor 2 (Homo sapiens, UniProt P55085); assay: Agonist activity at human PAR2 expressed in HEK293T cells assessed as induction of Galphaq-stimulated IP1 formation incubated for 2 hrs by FRET assay; type: functional, cell-based, HEK-293T
T1 sequence (P55085 whole entry): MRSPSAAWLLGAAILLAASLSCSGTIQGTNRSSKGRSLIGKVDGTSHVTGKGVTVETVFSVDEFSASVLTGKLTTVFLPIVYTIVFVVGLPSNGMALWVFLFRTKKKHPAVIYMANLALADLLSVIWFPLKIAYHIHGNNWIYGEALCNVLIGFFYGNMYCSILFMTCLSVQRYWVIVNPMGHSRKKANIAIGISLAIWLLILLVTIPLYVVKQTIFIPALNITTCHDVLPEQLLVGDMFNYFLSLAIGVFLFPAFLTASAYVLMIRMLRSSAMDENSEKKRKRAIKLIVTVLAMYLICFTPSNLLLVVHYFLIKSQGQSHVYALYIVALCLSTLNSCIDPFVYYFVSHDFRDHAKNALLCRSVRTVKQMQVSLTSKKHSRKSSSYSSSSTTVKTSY
Summary of the method: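 Gq activation via PAR2 in HEK293 cells, read as IP1 accumulation by FRET (IP-One). For curves without a plateau, the value given is efficacy at 30 μM. Data are mean ± SEM of at least three independent experiments, each performed in duplicate.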

[2] = biological target: T1, Proteinase-activated receptor 2; assay: Agonist activity at PK1-tagged PAR2 (unknown origin) expressed in HEK293 cells assessed as induction of beta-arrestin recruitment incubated for 90 mins by Pathhunter chemiluminescent assay; type: cell-based
Summary of the method: (§1)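 PathHunter enzyme-complementation read-out of β-arrestin-2 recruitment to PAR2 in HEK293 cells. Efficacy is expressed relative to reference 2f-LIGRLO-NH2. Data are mean ± SEM of at least three independent experiments run in duplicate.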

[3] = biological target: T1, Proteinase-activated receptor 2; assay: Agonist activity at PK1-tagged PAR2 (unknown origin) expressed in HEK293 cells assessed as induction of beta-arrestin recruitment at 30 uM incubated for 90 mins by Pathhunter chemiluminescent assay relative to 2f-LIGRLO-NH2; type: cell-based; details: 1.5 h; summary of the method: as §1
[4] = biological target: T1, Proteinase-activated receptor 2; assay: Agonist activity at PK1-tagged PAR2 (unknown origin) expressed in HEK293 cells assessed as induction of beta-arrestin recruitment incubated for 90 mins by Pathhunter chemiluminescent assay relative to 2f-LIGRLO-NH2; type: cell-based; details: 1.5 h; summary of the method: as §1
[5] = Metabolic stability in Sprague-Dawley rat liver microsomes assessed as CYP450-mediated drug degradation at 20 uM measured up to 60 mins in presence of NADPH by LC-MS analysis; details: 1 h
[6] = Stability in rat plasma measured up to 4 hrs by LC-MS analysis; type: ADME, cell-free
Summary of the method: (§2)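 Ligand was incubated in rat plasma and sampled at set time points up to 4 h. Samples were analysed by LC–MS. Standard-corrected peak areas are expressed as % of t = 0 min, mean ± SEM (n ≥ 3).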

[7] = Stability in rat plasma assessed as drug degradation after 1 hr by LC-MS analysis; type: ADME, cell-free; summary of the method: as §2

EC50 ([1]; hek-293t)	EC50 ([2]; hek293)	EC50 ([1]; read-out: EC50) [nM]	Emax at 30 µM [3] [%]	EC50 ([2]; read-out: EC50) [µM]	Emax [4] [%]	Stability [5]	Stability [6]	Stability [7]	SMILES
Not Active	Not Active								NC(=O)Cc1ccccc1CNC(=O)Cc1ccccc1CNC(=O)c1ccno1
		1900	32						NC(=O)Cc1ccccc1CNC(=O)[C@H](Cc1ccccc1)NC(=O)c1ccno1
		590		6	65	Stable	Stable		NC(=O)Cc1ccccc1CNC(=O)[C@H](CC1CCCCC1)NC(=O)c1ccno1
		640		8.9	95	Stable	Stable		Cc1cc(C(=O)N[C@@H](CC2CCCCC2)C(=O)NCc2ccccc2CC(N)=O)on1
		150		0.43		Stable		Unstable	CC[C@H](C)[C@H](NC(=O)[C@H](CC(C)C)NC(=O)c1ccco1)C(=O)NCC(=O)N[C@@H](CCCN=C(N)N)C(=O)N[C@@H](CC(C)C)C(=O)N[C@@H](CCCN)C(N)=O (2Furoyl-LIGRL[Orn]-NH2)
					100				CC[C@H](C)[C@H](NC(=O)[C@H](CC(C)C)NC(=O)c1ccco1)C(=O)NCC(=O)N[C@@H](CCCNC(=N)N)C(=O)N[C@@H](CC(C)C)C(=O)N[C@@H](CCCN)C(N)=O (2Furoyl-LIGRL[Orn]-NH2)
